Counter-ions that a name gives are not always drawn. Like-named read-outs stand apart in the source and are kept apart here.
Columns and labels:
[1] = system: Plasmodium falciparum strain Dd2; assay: SYBR Green growth inhibition assay, P. falciparum Dd2; assay type: cell-based
[2] = system: Plasmodium falciparum strain D6; assay: SYBR Green growth inhibition assay, P. falciparum D6; assay type: cell-based; details: read-out: IC50 D6
HepG2 cells = assay: HepG2 cytotoxicity assay; assay type: cell-based, human; details: read-out: IC50 cytotoxicity, 24 h drug, 24 h recovery
[3] = system: P. falciparum strain Tm90–C2B; assay: SYBR Green growth inhibition assay, P. falciparum Tm90-C2B; assay type: cell-based, Plasmodium falciparum; details: read-out: IC50 Tm90–C2B
Outline: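 Human erythrocytes (≤28 days old), 2% hematocrit, asynchronous culture at 0.2% initial parasitemia, in RPMI-1640 with HEPES, hypoxanthine, glucose, glutamine and Albumax II. 2-fold serial dilution starting at 20 μM, quadruplicate. Incubated 72 h at 37 °C under 5% O2/5% CO2/90% N2. SYBR Green I dye-detergent added for at least 1 h in the dark; fluorescence read at 497/520 nm, normalized to untreated wells, plotted against log concentration.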

[4] = system: P. falciparum A6 (SB1-A6); assay: SYBR Green growth inhibition assay, P. falciparum A6; assay type: cell-based, Plasmodium falciparum; details: read-out: IC50 A6, 72 h
Outline: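 Asynchronous parasites grown in human erythrocytes in RPMI-1640 with HEPES, hypoxanthine and Albumax II under 5% O2/5% CO2/90% N2 at 37 °C. Test compound in 2-fold serial dilution from 20 μM, run in quadruplicate, at 2% hematocrit and 0.2% starting parasitemia for 72 h. SYBR Green I lysis dye added for ≥1 h in the dark. Fluorescence read at 497/520 nm, normalized to untreated wells and plotted against log concentration.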

Plasmodium yoelii = assay: Modified 4-day Peters test, murine malaria; assay type: in vivo, Plasmodium yoelii in mice; details: for P. yoelii ED90 / P. yoelii ED50: oral gavage days 1–4, parasitemia day 5, mice; for P. yoelii NRD (nonrecrudescence dose, cure dose): oral gavage up to 25 mg/kg/day, no parasites at day 30
[5] = Murine microsomal stability; assay type: in vitro ADME; details: mouse, pooled murine liver microsomes; for CLint scaled at 1 μM: pH 7.4; for half-life at 1 μM: pH 7.4, murine microsomal stability, t1/2, 1 μM, 0.5 mg/mL protein, 37 °C, 1 h, NADPH
[6] = read-out: IC50 Dd2, multidrug-resistant P. falciparum strain Dd2, 72 h
[7] = P. falciparum pan-sensitive strain D6, 72 h, average of two to four determinations
[8] = multidrug-resistant clinical isolate also resistant to atovaquone, 72 h
[9] = in-house derived mutant line resistant to respiratory antagonists
[10] = Plasmodium falciparum, DD2, 72 h, read-out: IC50 Dd2
[11] = Plasmodium falciparum, D6, 72 h
[12] = Plasmodium falciparum, TM90, 72 h
[13] = Plasmodium falciparum, DD2, 48 h, read-out: IC50 Dd2, 48 h
[14] = Plasmodium falciparum, DD2, 72 h, read-out: IC50 Dd2, 72 h
[15] = Plasmodium falciparum, DD2, 96 h, read-out: IC50 Dd2, 96 h

Compound	IC50 [1, 10] [nM]	IC50 [2, 11] [nM]	IC50 [3, 12] [nM]	IC50 ([4]; Plasmodium falciparum) [nM]	also measured
2,2′-Bis[(4-carbonamidophenyl)methylene]carbonimidic Dihydrazide Hydrochloride [Compound 30]	–	–	–	–	IC50 [1, 6]: 405 nM; IC50 [2, 7]: 527 nM; IC50 (HepG2 cells): 42000 nM; IC50 [3, 8]: 727 nM; IC50 [4, 9]: 516 nM
Cl.N#Cc1cc(/C=N/NC(=N)N/N=C/c2ccc(F)c(C#N)c2)ccc1F [Compound 1, 2,2′-Bis[(3-cyano-4-fluorophenyl)methylene]carbonimidic Dihydrazide Hydrochloride]	12	4	16	14	P. yoelii ED90 (Plasmodium yoelii): 0.28 mg/kg/day; CLint scaled at 1 μM [5]: 29.3 mL/min/kg; half-life at 1 μM [5]: > 150 min
N=C(N/N=C/c1ccccc1F)N/N=C/c1ccccc1F [Compound 2, 2,2′-Bis[(2-fluorophenyl)methylene]carbonimidic Dihydrazide Hydrochloride]	4590	2870	> 5000	1890	–
N=C(N/N=C/c1cccc(F)c1)N/N=C/c1cccc(F)c1 [Compound 3, 2,2′-Bis[(3-fluorophenyl)methylene]carbonimidic Dihydrazide Hydrochloride]	> 5000	767	> 5000	426	–
N=C(N/N=C/c1ccc(F)cc1)N/N=C/c1ccc(F)cc1 [Compound 4, 2,2′-Bis[(4-fluorophenyl)methylene]carbonimidic Dihydrazide Hydrochloride]	3790	1020	4900	369	–
N=C(N/N=C/c1ccccc1Cl)N/N=C/c1ccccc1Cl [Compound 5, 2,2′-Bis[(2-chlorophenyl)methylene]carbonimidic Dihydrazide Hydrochloride]	961	334	1220	348	–
N=C(N/N=C/c1cccc(Cl)c1)N/N=C/c1cccc(Cl)c1 [Compound 6, 2,2′-Bis[(3-chlorophenyl)methylene]carbonimidic Dihydrazide Hydrochloride]	567	202	664	237	–
N=C(N/N=C/c1ccccc1Br)N/N=C/c1ccccc1Br [Compound 7, 2,2′-Bis[(2-bromophenyl)methylene]carbonimidic Dihydrazide Hydrochloride]	715	280	974	876	–
N=C(N/N=C/c1cccc(Br)c1)N/N=C/c1cccc(Br)c1 [Compound 8, 2,2′-Bis[(3-bromophenyl)methylene]carbonimidic Dihydrazide Hydrochloride]	1520	572	1840	502	–
N=C(N/N=C/c1ccc(Br)cc1)N/N=C/c1ccc(Br)cc1 [Compound 9, 2,2′-Bis[(4-bromophenyl)methylene]carbonimidic Dihydrazide Hydrochloride]	876	277	899	269	–
Cc1ccc(/C=N/NC(=N)N/N=C/c2ccc(C)cc2)cc1 [Compound 10, 2,2′-Bis[(4-methylphenyl)methylene]carbonimidic Dihydrazide Hydrochloride]	2430	905	2530	> 5000	–
COc1ccc(/C=N/NC(=N)N/N=C/c2ccc(OC)cc2)cc1 [Compound 11, 2,2′-Bis[(4-methoxyphenyl)methylene]carbonimidic Dihydrazide Hydrochloride]	1600	263	> 5000	289	–
N=C(N/N=C/c1ccc(C(F)(F)F)cc1)N/N=C/c1ccc(C(F)(F)F)cc1 [Compound 12, 2,2′-Bis[(4-trifluoromethylphenyl)methylene]carbonimidic Dihydrazide Hydrochloride]	1540	614	2740	567	–
N=C(N/N=C/c1ccccc1OC(F)(F)F)N/N=C/c1ccccc1OC(F)(F)F [Compound 14, 2,2′-Bis[(2-trifluoromethoxyphenyl)methylene]carbonimidic Dihydrazide Hydrochloride]	2330	1080	> 5000	391	–
N=C(N/N=C/c1cccc(OC(F)(F)F)c1)N/N=C/c1cccc(OC(F)(F)F)c1 [Compound 15, 2,2′-Bis[(3-trifluoromethoxyphenyl)methylene]carbonimidic Dihydrazide Hydrochloride]	1570	670	2990	689	–
Cl.N=C(N/N=C/c1ccc(OC(F)(F)F)cc1)N/N=C/c1ccc(OC(F)(F)F)cc1 [Compound 16, 2,2′-Bis[(4-trifluoromethoxyphenyl)methylene]carbonimidic Dihydrazide Hydrochloride]	83	39	114	52	IC50 [1, 13]: 410 nM; IC50 [1, 14]: 195 nM; IC50 [1, 15]: 192 nM; P. yoelii ED50 (Plasmodium yoelii): 1.2 mg/kg/day; P. yoelii ED90 (Plasmodium yoelii): 3.7 mg/kg/day; P. yoelii NRD (nonrecrudescence dose, cure dose) (Plasmodium yoelii): 12.5 mg/kg/day; CLint scaled at 1 μM [5]: 31.7 mL/min/kg; half-life at 1 μM [5]: > 150 min
N=C(N/N=C/c1ccc(OC(F)F)cc1)N/N=C/c1ccc(OC(F)F)cc1 [Compound 18, 2,2′-Bis[(4-difluoromethoxyphenyl)methylene]carbonimidic Dihydrazide Hydrochloride]	191	71	193	87	–
N#Cc1ccccc1/C=N/NC(=N)N/N=C/c1ccccc1C#N [Compound 20, 2,2′-Bis[(2-cyanophenyl)methylene]carbonimidic Dihydrazide Hydrochloride]	2100	1020	1990	969	–
Cl.N#Cc1cccc(/C=N/NC(=N)N/N=C/c2cccc(C#N)c2)c1 [Compound 21, 2,2′-Bis[(3-cyanophenyl)methylene]carbonimidic Dihydrazide Hydrochloride]	20	7	31	24	IC50 [1, 13]: 31 nM; IC50 [1, 14]: 21 nM; IC50 [1, 15]: 22 nM; P. yoelii ED50 (Plasmodium yoelii): 7.1 mg/kg/day; P. yoelii ED90 (Plasmodium yoelii): 9.4 mg/kg/day; P. yoelii NRD (nonrecrudescence dose, cure dose) (Plasmodium yoelii): >25 mg/kg/day; CLint scaled at 1 μM [5]: 93.8 mL/min/kg; half-life at 1 μM [5]: 58.2 min
N=C(N/N=C/c1ccccc1)N/N=C/c1ccccc1 [Compound 24, 2,2′-Bis(phenylmethylene)carbonimidic Dihydrazide Hydrochloride]	4300	705	> 5000	581	–
N=C(NN=Cc1ccc(O)cc1)NN=Cc1ccc(O)cc1 [Compound 25, 2,2′-Bis[(4-phenol)methylene]carbonimidic Dihydrazide Hydrochloride]	–	–	–	–	IC50 [1, 6]: 240 nM; IC50 [2, 7]: 143 nM; IC50 (HepG2 cells): 39000 nM; IC50 [3, 8]: 286 nM; IC50 [4, 9]: 278 nM
N=C(NN=Cc1ccc(-c2ccccc2)cc1)NN=Cc1ccc(-c2ccccc2)cc1 [Compound 26, 2,2′-Bis[(4-diphenyl)methylene]carbonimidic Dihydrazide Hydrochloride]	–	–	–	–	IC50 [1, 6]: 87 nM; IC50 [2, 7]: 15 nM; IC50 (HepG2 cells): > 200000 nM; IC50 [3, 8]: 71 nM; IC50 [4, 9]: 33 nM
CN(C)c1ccc(/C=N/NC(=N)N/N=C/c2ccc(N(C)C)cc2)cc1 [Compound 28, 2,2′-Bis[(4-dimethylaminophenyl)methylene]carbonimidic Dihydrazide Hydrochloride]	264	118	213	122	–
N=C(N/N=C/c1ccc(N2CCOCC2)cc1)N/N=C/c1ccc(N2CCOCC2)cc1 [Compound 33, 2,2′-Bis[(4-morpholinophenyl)methylene]carbonimidic Dihydrazide Hydrochloride]	329	131	295	116	–
N=C(N/N=C/c1ccccc1)N/N=C/c1ccccc1F [Compound 38, 2-(Phenylmethylene)-2′-[(2-Fluorophenyl)methylene]carbonimidic Dihydrazide Hydrochloride]	2200	1030	> 5000	833	–
O=C(c1ccc(F)cc1)C1CCN(CCn2c(=O)[nH]c3ccccc3c2=O)CC1 [ketanserin, reference compound]	–	–	–	–	half-life at 1 μM [5]: 14.5 min

Reference: article PMC8273112 (ACS Infectious Diseases, 2021)
